From ChEMBL document CHEMBL1126613, “Centrally acting serotonergic agents. Synthesis and structure-activity relationships of C-1- or C-3-substituted derivatives of 8-hydroxy-2-(di-n-propylamino)tetralin” (J Med Chem, 1993)
Where “and” joins values, the source holds several entries; their conditions need not be identical. Equal entries are not always repeated.

How the values were obtained:
[1] = species on record: Felis catus; assay: Maximum decrease observed; format: functional; set-up: unit not given here
[2] = system: Felis catus; assay: Maximum decrease on arterial blood pressure at 1 mg/kg; format: functional
Method in brief: (§1)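 Adult cats (2.5-4.0 kg) anesthetized with ketamine 11 mg/kg im, then chloralose 80 mg/kg iv. Femoral artery cannulated for blood pressure, femoral vein for drug. Ventilated, paralyzed with gallamine 4 mg/kg iv, rectal temperature held at 37-38 °C. Cumulative iv doses given at 20-min intervals. Maximum decrease reported following a 1 mg/kg iv dose.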

[3] = system: Felis catus; assay: (§2) Dose on arterial blood pressure (BP) in anesthetized cat; format: functional; method in brief: as §1
[4] = species on record: Felis catus; assay: Dose at which the SND has been reduced to 50% of the pretreatment value; format: functional
Method in brief: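 Adult cats (2.5-4.0 kg), ketamine 11 mg/kg im then chloralose 80 mg/kg iv, ventilated, gallamine-paralyzed, rectal temperature 37-38 °C. Sympathetic nerve discharge quantified by cumulative integration. Cumulative iv doses were given at 20-min intervals. Value is the dose reducing discharge to 50% of pretreatment.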

[5] = system: Mus musculus; assay: Tested in vivo for the effective dose administered orally in mouse hypothermia assay; format: functional; conditions: po
Method in brief: (§3)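 Charles River CF-1 mice (18-22 g, 4 per dose), housed individually 20 min before testing. Rectal temperature taken before dosing and 20 min after (sc 0.1 mL; oral 0.2 mL by gavage needle). A drop of ≥2 °F counted as positive. Doses started at 30 mg/kg and fell by half-log until 0/4 responded.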

[6] = system: Mus musculus; assay: In vivo effective dose administered subcutaneously in mouse hypothermia assay.; format: functional; conditions: sc; method in brief: as §3
[7] = system: Mus musculus; assay: Behavioral time in mouse face to face assay at 34 umol/kg administered subcutaneously; format: functional
Method in brief: (§4)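 Male CF-1 mice (Charles River, 19-29 g), 8 pairs per dose, dosed sc, ip or orally in 0.25% methylcellulose or 0.1% citric acid; 30 min absorption housed with familiar partner. Pairs from different home cages placed in small litter-floored cage; face-to-face interaction duration scored visually for 3 min. Wilcoxon rank sum (two-tailed) vs daily control, p < 0.05.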

[8] = system: Mus musculus; assay: Behavioral time in mouse face to face assay at 0.3 umol/kg administered subcutaneously; format: functional; method in brief: as §4
[9] = system: Mus musculus; assay: Behavioral time in mouse isolation-induced aggression assay at 34 umol/kg administered intraperitoneally; format: functional
Method in brief: (§5)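 Male CF-1 mice. Residents were isolated singly for at least 1 month; group-housed intruders were kept 4-6/cage. Mice weighed 28-30 g at first test. Residents got drug ip or orally in 0.25% methylcellulose or 0.1% citric acid 30 min before an untreated intruder was introduced. Latency to fighting was recorded, capped at 600 s. Dosing was blind, 6/group (vehicle n = 12), Wilcoxon rank sum.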

[10] = system: Mus musculus; assay: Behavioral time in mouse face to face assay at 3.4 umol/kg administered subcutaneously; format: functional; method in brief: as §4
[11] = system: Mus musculus; assay: Behavioral time in mouse isolation-induced aggression assay at 10 umol/kg administered intraperitoneally; format: functional; method in brief: as §5
[12] = system: Mus musculus; assay: Behavioral time in mouse isolation-induced aggression assay at 3.4 umol/kg administered intraperitoneally; format: functional; method in brief: as §5
[13] = system: Mus musculus; assay: Behavioral time in mouse face to face assay at 0 umol/kg administered subcutaneously; format: functional; method in brief: as §4
[14] = system: Mus musculus; assay: Tested in vivo for the maximum temperature decrease in mouse hypothermia assay.; format: functional
Method in brief: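 CF-1 mice (18-22 g, 4 per dose), dosed sc or orally. Rectal temperature measured before dosing and 20 min after. The mean maximum temperature drop (°F) at 20 min after any dose is recorded as an efficacy index.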

[15] = system: Rattus norvegicus; assay: Effect on the synthesis rate of dopamine (DOPA) accumulation at the dose of 3.4 umol/kg in the rat ventral limbic brain region; format: functional, Limbic system
Method in brief: (§6)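 Male Sprague-Dawley rats dosed sc with drug or vehicle at time zero. NSD 1015 (100 mg/kg ip) given 15 min later to block aromatic decarboxylase. Brain DOPA and 5-HTP measured by electrochemical detection with peak integration. Expressed as percent change from NSD 1015 plus saline controls. Control and test groups N = 6 each, compared by unpaired t test.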

[16] = system: Rattus norvegicus; assay: Effect on the synthesis rate of 5 HTP accumulation at the dose of 3.4 umol/kg in the rat ventral limbic brain region; format: functional, Limbic system; method in brief: as §6
[17] = system: Mus musculus; assay: Behavioral time in mouse face to face assay at 0.3 umol/kg administered perorally; format: functional; method in brief: as §4
[18] = system: Mus musculus; assay: Behavioral time in mouse face to face assay at 0 umol/kg administered perorally; format: functional; method in brief: as §4
[19] = system: Rattus norvegicus; assay: Effect on the synthesis rate of dopamine (DOPA) accumulation at the dose of 9.7 umol/kg in the rat ventral limbic brain region; format: functional, Limbic system; method in brief: as §6
[20] = system: Rattus norvegicus; assay: Effect on the synthesis rate of 5 HTP accumulation at the dose of 9.7 umol/kg in the rat ventral limbic brain region; format: functional, Limbic system; method in brief: as §6
[21] = system: Felis catus; assay: as §2; format: functional; remark: listed apart in the source
[22] = system: Mus musculus; assay: Behavioral time in mouse face to face assay at 30 umol/kg administered subcutaneously; format: functional
Method in brief: (§7)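 Male CF-1 mice (19-29 g), 8 pairs per dose, dosed sc, ip or orally in 0.25% methylcellulose or 0.1% citric acid. Pairs from the same home cage are held together for 30 min. Pairs from different cages are then placed in a small litter-floored cage, and face-to-face interaction is timed visually for 3 min. Comparison with the daily control by two-tailed Wilcoxon rank sum, p<0.05.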

[23] = system: Mus musculus; assay: Behavioral time in mouse face to face assay at 30 umol/kg administered subcutaneously (*P<0.05); format: functional; method in brief: as §7
[24] = system: Mus musculus; assay: Behavioral time in mouse face to face assay at 3.0 umol/kg administered subcutaneously; format: functional; method in brief: as §7
[25] = system: Mus musculus; assay: Behavioral time in mouse isolation-induced aggression behavioral assay at 30 umol/kg administered intraperitoneally (*P<0.05); format: functional
Method in brief: (§8)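 Isolated male CF-1 resident mice, housed singly ≥1 month and weighing 28-30 g at testing, were dosed ip or orally in 0.25% methylcellulose or 0.1% citric acid. Dosing was blind, 6 per group (n=12 vehicle). After 30 min an untreated group-housed intruder was introduced. Latency to fighting was recorded, capped at 600 s. Residents rested ≥3 days before reuse. Wilcoxon rank sum.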

[26] = system: Mus musculus; assay: Behavioral time in mouse isolation-induced aggression behavioral assay at 9.1 umol/kg administered intraperitoneally (*P<0.05); format: functional; method in brief: as §8
[27] = system: Mus musculus; assay: Behavioral time in mouse face to face assay at dose of 0 umol/kg administered; format: functional; method in brief: as §7
[28] = system: Mus musculus; assay: Behavioral time in mouse isolation-induced aggression assay 0 umol/kg administered intraperitoneally; format: functional; method in brief: as §8
[29] = system: Mus musculus; assay: Behavioral time in mouse isolation-induced aggression assay 0.3 umol/kg administered intraperitoneally; format: functional; method in brief: as §8
[30] = system: Mus musculus; assay: Behavioral time in mouse isolation-induced aggression assay at 0 umol/kg administered intraperitoneally; format: functional; method in brief: as §8
[31] = system: Mus musculus; assay: Behavioral time in mouse isolation-induced aggression assay at 0.9 umol/kg administered intraperitoneally; format: functional; method in brief: as §8
[32] = system: Mus musculus; assay: Behavioral time in mouse isolation-induced aggression assay at 3.0 umol/kg administered intraperitoneally (*P<0.05); format: functional; method in brief: as §8
[33] = system: Rattus norvegicus; assay: Effect on the synthesis rate of dopamine (DOPA) accumulation at the dose of 3.0 umol/kg in the rat ventral limbic brain region; format: functional, Limbic system
Method in brief: (§9)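 Male Sprague-Dawley rats were given test drug or vehicle sc at time zero, then NSD 1015 (100 mg/kg ip) 15 min later. DOPA and 5-HTP were measured electrochemically by peak integration. Results are expressed as percent change from NSD 1015 plus saline controls. Groups of 6 vs control 6, unpaired t test.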

[34] = system: Rattus norvegicus; assay: Effect on the synthesis rate of dopamine (DOPA) accumulation at the dose of 0.3 umol/kg in the rat ventral limbic brain region; format: functional, Limbic system; method in brief: as §9
[35] = system: Rattus norvegicus; assay: Effect on the synthesis rate of 5 HTP accumulation at the dose 0.3 umol/kg in the rat ventral limbic brain region; format: functional, Limbic system; method in brief: as §9
[36] = system: Rattus norvegicus; assay: Effect on the synthesis rate of 5 HTP accumulation at the dose of 3.0 umol/kg in the rat ventral limbic brain region (*P<0.05); format: functional, Limbic system; method in brief: as §9

SMILES: C=CCN[C@@H]1CCc2cccc(OC)c2[C@@H]1CC=C
- Max decrease [1]: 18
- Max decrease [2]: 58
- BP [3]: 70%
- ED50 [4]: 0.54 µmol/kg
- ED50 [5]: 44 µmol/kg
- ED50 [6]: 7.9 µmol/kg
- Time [7]: 4.3 s
- Time [8]: 0.9 s
- Time [9]: 290 s
- Time [10]: 1.4 s
- Time [11]: 130 s
- Time [12]: 45 s
- Time [13]: 1.1 s
- TMP.decrease [14]: 9.8 degrees F and 6.6 degrees F
- Change [15]: -21%
- Change [16]: -60%

SMILES: CCCN[C@@H]1CCc2cccc(OC)c2[C@H]1CC1CC1
- ED50 [5]: 99 µmol/kg
- ED50 [6]: 13 µmol/kg
- Time [17]: 1.5 s
- Time [18]: 2 s and 5 s
- Change [19]: 18.7%
- Change [20]: -43.7%

SMILES: C=CCN[C@@H]1CCc2cccc(OC)c2[C@@H]1CO
- Max decrease [1]: 5
- Max decrease [2]: 48
- BP [3]: 82%
- ED50 [4]: 0.09 µmol/kg
- ED50 [5]: > 106 µmol/kg
- ED50 [6]: 1.4 µmol/kg

SMILES: CCCN(CCC)C1CCc2cccc(O)c2C1 (stereo not drawn) [8-OH-DPAT]
- Max decrease [1]: 2
- Max decrease [2]: 57
- BP (ED50) [21]: 66%
- ED50 [4]: 0.03 µmol/kg
- ED50 [5]: 9.7 µmol/kg
- ED50 [6]: 1 µmol/kg
- Time [22]: 5 s
- Time [23]: 4.4 s
- Time [24]: 1.6 s
- Time [25]: 351 s
- Time [26]: 437 s
- Time [27]: 1.1 s
- Time [28]: 6 s
- Time [29]: 11 s
- Time [30]: 177 s
- Time [31]: 20 s
- Time [32]: 310 s
- TMP.decrease [14]: 7.2 degrees F and 7.5 degrees F
- Change [33]: 3.2%
- Change [34]: 16%
- Change [35]: -37%
- Change [36]: -48%

SMILES: CCC[C@H]1c2c(O)cccc2CC[C@H]1N(CCC)CCC
- ED50 [5]: > 92 µmol/kg
- ED50 [6]: 9.5 µmol/kg
- TMP.decrease [14]: 6.9 degrees F
